# In ChEMBL document CHEMBL4680114, “Optimization of Potent and Selective Ataxia Telangiectasia-Mutated Inhibitors Suitable for a Proof-of-Concept Study in Huntington's Disease Models” (J Med Chem, 2019):
# Test: Volume of distribution at steady state in C57BL/6J mouse at 3 mg/kg, iv administered as single dose by LC-MS/MS analysis
# Format: ADME, organism-based
# Details: in vivo, read-out: Vdss
# How it was run: (§1)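 Male mice given a single iv dose of 3 mg/kg in 10:50:40 DMSO:PEG400:H2O (5 mL/kg). Plasma (cardiac puncture) and brain collected, n=3 per time point, and measured by LC-MS/MS. Non-compartmental parameters from mean concentrations, with C0 back-extrapolated; AUC by linear trapezoidal method, dose-normalised.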
row,SMILES,Vd
1,COC[C@@H](C)Oc1ccc2c(c1)Cc1cccc(-c3cc(=O)cc(N4CCOCC4)o3)c1S2,1.9 L/kg
2,COC[C@H]1c2cc(OC)ccc2Sc2c(-c3cc(=O)cc(N4CCOCC4)o3)cccc21,3 L/kg
3,C[C@H](CN1C[C@@H](C)O[C@@H](C)C1)Oc1ccc2c(c1)Cc1cccc(-c3cc(=O)cc(N4CCOCC4)o3)c1S2,2.3 L/kg
4,CC(C)(O)C1CCN(CCOc2ccc3c(c2)Cc2cccc(-c4cc(=O)cc(N5CCOCC5)o4)c2S3)CC1,4.2 L/kg
5,O=c1cc(-c2cccc3c2Sc2ccc(O[C@@H]4CCN(CC(F)F)C4)cc2C3)oc(N2CCOCC2)c1,2.6 L/kg
6,COc1ccc2c(c1)C1(CCOCC1)c1cccc(-c3cc(=O)cc(N4CCOCC4)o3)c1S2,3 L/kg
7,O=c1cc(-c2cccc3c2Sc2ccc(OC4COC4)cc2C3)oc(N2CCOCC2)c1,1.6 L/kg

# Test: Kinetic solubility in pH 7.4 PBS buffer by LC-UV assay
# Format: physicochemical
# Details: read-out: Kinetic_solubility
# How it was run: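 Compound from a 10 mM DMSO stock diluted to a nominal 200 µM in 0.1 M potassium phosphate/0.8% NaCl pH 7.4 (2% DMSO final), n=2. Shaken 2 h at room temperature, then filtered. Filtrate quantified by LC-UV against 200 µM and 10 µM DMSO standards, with MS peak confirmation.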
row,SMILES,solubility kinetic
1,O=C(Nc1ccc2c(c1)Cc1cccc(-c3cc(=O)cc(N4CCOCC4)o3)c1S2)C1CC1,5 µg/mL
2,C[C@@H](CN1CCOC2(CC2)C1)Oc1ccc2c(c1)Cc1cccc(-c3cc(=O)cc(N4CCOCC4)o3)c1S2,26 µg/mL
3,COC[C@@H](C)Oc1ccc2c(c1)Cc1cccc(-c3cc(=O)cc(N4CCOCC4)o3)c1S2,22 µg/mL
4,C[C@H](CN1CCOCC1)Oc1ccc2c(c1)Cc1cccc(-c3cc(=O)cc(N4CCOCC4)o3)c1S2,49 µg/mL
5,COC[C@H]1c2cc(OC)ccc2Sc2c(-c3cc(=O)cc(N4CCOCC4)o3)cccc21,67 µg/mL
6,C[C@H](CN1C[C@@H](C)O[C@@H](C)C1)Oc1ccc2c(c1)Cc1cccc(-c3cc(=O)cc(N4CCOCC4)o3)c1S2,30 µg/mL
7,C[C@H](COc1ccc2c(c1)Cc1cccc(-c3cc(=O)cc(N4CCOCC4)o3)c1S2)N1CCOCC1,13 µg/mL
8,CO[C@@H](C)COc1ccc2c(c1)Cc1cccc(-c3cc(=O)cc(N4CCOCC4)o3)c1S2,14 µg/mL
9,O=c1cc(-c2cccc3c2Sc2ccc(OCCN4CC(F)C4)cc2C3)oc(N2CCOCC2)c1,46 µg/mL
10,C[C@@H](CN1CCOCC12COC2)Oc1ccc2c(c1)Cc1cccc(-c3cc(=O)cc(N4CCOCC4)o3)c1S2,29 µg/mL
11,CC(=O)Nc1ccc2c(c1)Cc1cccc(-c3cc(=O)cc(N4CCOCC4)o3)c1S2,34 µg/mL
12,C[C@H](O)COc1ccc2c(c1)Cc1cccc(-c3cc(=O)cc(N4CCOCC4)o3)c1S2,30 µg/mL
13,CC(C)(O)C1CCN(CCOc2ccc3c(c2)Cc2cccc(-c4cc(=O)cc(N5CCOCC5)o4)c2S3)CC1,101 µg/mL
14,O=c1cc(-c2cccc3c2Sc2ccc(OCCN4CCC(F)(F)C4)cc2C3)oc(N2CCOCC2)c1,3 µg/mL
15,O=C(CN1CCCC1)Nc1ccc2c(c1)Cc1cccc(-c3cc(=O)cc(N4CCOCC4)o3)c1S2,81 µg/mL
16,C[C@@H]1CN(CC(=O)Nc2ccc3c(c2)Cc2cccc(-c4cc(=O)cc(N5CCOCC5)o4)c2S3)C[C@H](C)O1,46 µg/mL
17,CN1CCN(CCOc2ccc3c(c2)Cc2cccc(-c4cc(=O)cc(N5CCOCC5)o4)c2S3)CC1,92 µg/mL
18,C[C@@H](CN1C[C@H]2C[C@@H]1CO2)Oc1ccc2c(c1)Cc1cccc(-c3cc(=O)cc(N4CCOCC4)o3)c1S2,89 µg/mL
19,C[C@@H]1CN(CCOc2ccc3c(c2)Cc2cccc(-c4cc(=O)cc(N5CCOCC5)o4)c2S3)C[C@H](C)O1,42.5 µg/mL
20,O=c1cc(-c2cccc3c2Sc2ccc(OC4CN(CC(F)F)C4)cc2C3)oc(N2CCOCC2)c1,12 µg/mL

row,SMILES,solubility kinetic
1,O=c1cc(-c2cccc3c2Sc2ccc(OCCN4CCCC45CCOC5)cc2C3)oc(N2CCOCC2)c1 (stereo not given),47 µg/mL
2,CC1(CNc2ccc3c(c2)Cc2cccc(-c4cc(=O)cc(N5CCOCC5)o4)c2S3)COC1,14 µg/mL
3,O=c1cc(-c2cccc3c2Sc2ccc(OCC4CCOCC4)cc2C3)oc(N2CCOCC2)c1,< 2 µg/mL
4,O=c1cc(-c2cccc3c2Sc2ccc(O[C@@H]4CCN(CC(F)F)C4)cc2C3)oc(N2CCOCC2)c1,7 µg/mL
5,COc1ccc2c(c1)C1(CCOCC1)c1cccc(-c3cc(=O)cc(N4CCOCC4)o3)c1S2,33 µg/mL
6,CC(=O)N(C)c1ccc2c(c1)Cc1cccc(-c3cc(=O)cc(N4CCOCC4)o3)c1S2,77 µg/mL
7,COc1ccc2c(c1)C(C)(C)c1cccc(-c3cc(=O)cc(N4CCOCC4)o3)c1S2,5 µg/mL
8,C[C@@H]1CN(C[C@H](C)Oc2ccc3c(c2)Cc2cccc(-c4cc(=O)cc(N5CCOCC5)o4)c2S3)C[C@H](C)O1,27 µg/mL
9,O=c1cc(-c2cccc3c2Sc2ccc(OC4CCOCC4)cc2C3)oc(N2CCOCC2)c1,10 µg/mL
10,C[C@@H](CN1CCOCC1)Oc1ccc2c(c1)Cc1cccc(-c3cc(=O)cc(N4CCOCC4)o3)c1S2,56 µg/mL
11,C[C@@H]1CN([C@H](C)COc2ccc3c(c2)Cc2cccc(-c4cc(=O)cc(N5CCOCC5)o4)c2S3)C[C@H](C)O1,24 µg/mL
12,C[C@@H](COc1ccc2c(c1)Cc1cccc(-c3cc(=O)cc(N4CCOCC4)o3)c1S2)N1CCOCC1,9 µg/mL
13,COC[C@@H]1c2cc(OC)ccc2Sc2c(-c3cc(=O)cc(N4CCOCC4)o3)cccc21,64 µg/mL
14,CCN1CC(Oc2ccc3c(c2)Cc2cccc(-c4cc(=O)cc(N5CCOCC5)o4)c2S3)C1,89 µg/mL
15,O=c1cc(-c2cccc3c2Sc2ccc(OCCN4C[C@H]5C[C@@H]4CO5)cc2C3)oc(N2CCOCC2)c1 (relative stereo),82 µg/mL
16,O=c1cc(-c2cccc3c2Sc2ccc(OCCN4CCC(F)(F)CC4)cc2C3)oc(N2CCOCC2)c1,3 µg/mL
17,C[C@@H](CN1CCCC12COC2)Oc1ccc2c(c1)Cc1cccc(-c3cc(=O)cc(N4CCOCC4)o3)c1S2,21 µg/mL
18,O=c1cc(-c2cccc3c2Sc2ccc(OC4COC4)cc2C3)oc(N2CCOCC2)c1,25 µg/mL
19,CN1CC[C@@H](Oc2ccc3c(c2)Cc2cccc(-c4cc(=O)cc(N5CCOCC5)o4)c2S3)C1,84 µg/mL

# Test: Distribution coefficient, logD of compound at pH 7.4
# Format: physicochemical
# Details: octanol/water
row,SMILES,logD
1,C[C@@H]1CN(CC(=O)Nc2ccc3c(c2)Cc2cccc(-c4cc(=O)cc(N5CCOCC5)o4)c2S3)C[C@H](C)O1,4.5

# Test: Unbound brain-to-plasma concentration ratio in C57BL/6J mouse at 3 mg/kg, iv administered as single dose by LC-MS/MS analysis
# Format: ADME, organism-based
# Details: brain and plasma, read-out: K(p,uu,brain)
row,SMILES,Kp uu
1,COC[C@@H](C)Oc1ccc2c(c1)Cc1cccc(-c3cc(=O)cc(N4CCOCC4)o3)c1S2,0.14
2,COC[C@H]1c2cc(OC)ccc2Sc2c(-c3cc(=O)cc(N4CCOCC4)o3)cccc21,0.18
3,C[C@H](CN1C[C@@H](C)O[C@@H](C)C1)Oc1ccc2c(c1)Cc1cccc(-c3cc(=O)cc(N4CCOCC4)o3)c1S2,0.03
4,CC(C)(O)C1CCN(CCOc2ccc3c(c2)Cc2cccc(-c4cc(=O)cc(N5CCOCC5)o4)c2S3)CC1,0.05
5,O=c1cc(-c2cccc3c2Sc2ccc(O[C@@H]4CCN(CC(F)F)C4)cc2C3)oc(N2CCOCC2)c1,0.05
6,COc1ccc2c(c1)C1(CCOCC1)c1cccc(-c3cc(=O)cc(N4CCOCC4)o3)c1S2,0.12
7,O=c1cc(-c2cccc3c2Sc2ccc(OC4COC4)cc2C3)oc(N2CCOCC2)c1,0.07

# Test: AUC/dose in C57BL/6J mouse plasma at 3 mg/kg, iv administered as single dose by LC-MS/MS analysis
# Format: ADME, organism-based
# Details: in vivo
# How it was run: (§2)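 Male C57BL/6 mice, single intravenous dose as solution in 10:50:40 DMSO:PEG400:H2O (5 mL/kg). Plasma by cardiac puncture and brain collected at set times, n=3 per time point. LC-MS/MS quantitation with diclofenac IS. Composite non-compartmental parameters from mean concentrations; C0 back-extrapolated from first two points; kel from at least last three concentrations; AUC dose-normalized.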
row,SMILES,AUC/dose
1,COC[C@@H](C)Oc1ccc2c(c1)Cc1cccc(-c3cc(=O)cc(N4CCOCC4)o3)c1S2,1600 nM·kg·h/mg
2,COC[C@H]1c2cc(OC)ccc2Sc2c(-c3cc(=O)cc(N4CCOCC4)o3)cccc21,960 nM·kg·h/mg
3,C[C@H](CN1C[C@@H](C)O[C@@H](C)C1)Oc1ccc2c(c1)Cc1cccc(-c3cc(=O)cc(N4CCOCC4)o3)c1S2,1100 nM·kg·h/mg
4,CC(C)(O)C1CCN(CCOc2ccc3c(c2)Cc2cccc(-c4cc(=O)cc(N5CCOCC5)o4)c2S3)CC1,950 nM·kg·h/mg
5,O=c1cc(-c2cccc3c2Sc2ccc(O[C@@H]4CCN(CC(F)F)C4)cc2C3)oc(N2CCOCC2)c1,1600 nM·kg·h/mg
6,COc1ccc2c(c1)C1(CCOCC1)c1cccc(-c3cc(=O)cc(N4CCOCC4)o3)c1S2,1500 nM·kg·h/mg
7,O=c1cc(-c2cccc3c2Sc2ccc(OC4COC4)cc2C3)oc(N2CCOCC2)c1,1900 nM·kg·h/mg

# Test: AUC/dose in C57BL/6J mouse brain at 3 mg/kg, iv administered as single dose by LC-MS/MS analysis
# Format: ADME, organism-based
# Details: in vivo
# How it was run: as §2
row,SMILES,AUC/dose
1,COC[C@@H](C)Oc1ccc2c(c1)Cc1cccc(-c3cc(=O)cc(N4CCOCC4)o3)c1S2,680 nM·kg·h/mg
2,COC[C@H]1c2cc(OC)ccc2Sc2c(-c3cc(=O)cc(N4CCOCC4)o3)cccc21,430 nM·kg·h/mg
3,C[C@H](CN1C[C@@H](C)O[C@@H](C)C1)Oc1ccc2c(c1)Cc1cccc(-c3cc(=O)cc(N4CCOCC4)o3)c1S2,110 nM·kg·h/mg
4,CC(C)(O)C1CCN(CCOc2ccc3c(c2)Cc2cccc(-c4cc(=O)cc(N5CCOCC5)o4)c2S3)CC1,120 nM·kg·h/mg
5,O=c1cc(-c2cccc3c2Sc2ccc(O[C@@H]4CCN(CC(F)F)C4)cc2C3)oc(N2CCOCC2)c1,380 nM·kg·h/mg
6,COc1ccc2c(c1)C1(CCOCC1)c1cccc(-c3cc(=O)cc(N4CCOCC4)o3)c1S2,700 nM·kg·h/mg
7,O=c1cc(-c2cccc3c2Sc2ccc(OC4COC4)cc2C3)oc(N2CCOCC2)c1,450 nM·kg·h/mg

# Test: Ratio of AUC/dose in brain to plasma of C57BL/6J mouse at 3 mg/kg, iv administered as single dose by LC-MS/MS analysis
# Format: ADME, organism-based
# Details: brain and plasma, read-out: BPR
# How it was run: as §1
row,SMILES,Kp
1,COC[C@@H](C)Oc1ccc2c(c1)Cc1cccc(-c3cc(=O)cc(N4CCOCC4)o3)c1S2,0.4
2,COC[C@H]1c2cc(OC)ccc2Sc2c(-c3cc(=O)cc(N4CCOCC4)o3)cccc21,0.4
3,C[C@H](CN1C[C@@H](C)O[C@@H](C)C1)Oc1ccc2c(c1)Cc1cccc(-c3cc(=O)cc(N4CCOCC4)o3)c1S2,0.1
4,CC(C)(O)C1CCN(CCOc2ccc3c(c2)Cc2cccc(-c4cc(=O)cc(N5CCOCC5)o4)c2S3)CC1,0.1
5,O=c1cc(-c2cccc3c2Sc2ccc(O[C@@H]4CCN(CC(F)F)C4)cc2C3)oc(N2CCOCC2)c1,0.2
6,COc1ccc2c(c1)C1(CCOCC1)c1cccc(-c3cc(=O)cc(N4CCOCC4)o3)c1S2,0.5
7,O=c1cc(-c2cccc3c2Sc2ccc(OC4COC4)cc2C3)oc(N2CCOCC2)c1,0.2
